Measured values taken from ChEMBL document CHEMBL5696442, “Discovery of type II inhibitors of TGFβ-activated kinase 1 (TAK1) and mitogen-activated protein kinase kinase kinase kinase 2 (MAP4K2)” (J Med Chem, 2015).
The source made the active and inactive calls. The rule behind the calls is not given here.

Tests used:
[1] = target: Phosphatidylinositol 4,5-bisphosphate 3-kinase catalytic subunit alpha isoform (Homo sapiens) (UniProt P42336); assay: Inhibition of PIK3CA ATP labeling site in human A-375 cells at 0.5 uM by KiNativ Profiling analysis relative to control; assay type: cell-based
Phosphatidylinositol 4,5-bisphosphate 3-kinase catalytic subunit alpha isoform (Homo sapiens), sequence (P42336 whole entry, canonical isoform): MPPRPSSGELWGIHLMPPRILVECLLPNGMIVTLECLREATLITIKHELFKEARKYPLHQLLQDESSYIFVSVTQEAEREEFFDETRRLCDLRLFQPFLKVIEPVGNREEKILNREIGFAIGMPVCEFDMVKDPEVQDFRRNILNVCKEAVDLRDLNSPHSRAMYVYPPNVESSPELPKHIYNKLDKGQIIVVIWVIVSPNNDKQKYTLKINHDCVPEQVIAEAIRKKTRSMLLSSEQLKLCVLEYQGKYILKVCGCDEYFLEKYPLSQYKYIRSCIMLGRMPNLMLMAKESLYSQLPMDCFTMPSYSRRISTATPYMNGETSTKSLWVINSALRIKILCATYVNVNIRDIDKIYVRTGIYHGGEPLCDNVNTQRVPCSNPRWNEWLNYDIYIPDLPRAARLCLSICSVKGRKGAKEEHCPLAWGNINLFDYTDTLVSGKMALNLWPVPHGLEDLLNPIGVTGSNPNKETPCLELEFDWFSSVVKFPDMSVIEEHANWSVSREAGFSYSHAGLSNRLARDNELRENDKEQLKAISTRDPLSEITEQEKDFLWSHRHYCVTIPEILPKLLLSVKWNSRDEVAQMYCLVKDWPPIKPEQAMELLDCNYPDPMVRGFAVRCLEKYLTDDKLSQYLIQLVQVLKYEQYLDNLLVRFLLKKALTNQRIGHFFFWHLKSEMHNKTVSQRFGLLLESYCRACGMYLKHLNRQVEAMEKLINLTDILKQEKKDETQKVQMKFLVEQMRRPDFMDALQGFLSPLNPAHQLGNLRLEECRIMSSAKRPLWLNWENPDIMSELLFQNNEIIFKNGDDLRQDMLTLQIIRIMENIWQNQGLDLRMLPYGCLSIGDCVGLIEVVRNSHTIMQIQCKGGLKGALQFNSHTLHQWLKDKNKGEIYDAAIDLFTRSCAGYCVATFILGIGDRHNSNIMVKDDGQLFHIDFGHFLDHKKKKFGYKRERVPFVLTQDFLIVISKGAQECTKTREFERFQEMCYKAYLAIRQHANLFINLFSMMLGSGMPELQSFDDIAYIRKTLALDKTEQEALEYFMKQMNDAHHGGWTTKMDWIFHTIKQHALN

[2] = target: Ephrin type-A receptor 5 (Homo sapiens) (UniProt P54756); assay: Inhibition of EPHA5 (unknown origin) at 1 uM by Ambit Kinomescan binding assay relative to control
Ephrin type-A receptor 5 (Homo sapiens), sequence (P54756 whole entry): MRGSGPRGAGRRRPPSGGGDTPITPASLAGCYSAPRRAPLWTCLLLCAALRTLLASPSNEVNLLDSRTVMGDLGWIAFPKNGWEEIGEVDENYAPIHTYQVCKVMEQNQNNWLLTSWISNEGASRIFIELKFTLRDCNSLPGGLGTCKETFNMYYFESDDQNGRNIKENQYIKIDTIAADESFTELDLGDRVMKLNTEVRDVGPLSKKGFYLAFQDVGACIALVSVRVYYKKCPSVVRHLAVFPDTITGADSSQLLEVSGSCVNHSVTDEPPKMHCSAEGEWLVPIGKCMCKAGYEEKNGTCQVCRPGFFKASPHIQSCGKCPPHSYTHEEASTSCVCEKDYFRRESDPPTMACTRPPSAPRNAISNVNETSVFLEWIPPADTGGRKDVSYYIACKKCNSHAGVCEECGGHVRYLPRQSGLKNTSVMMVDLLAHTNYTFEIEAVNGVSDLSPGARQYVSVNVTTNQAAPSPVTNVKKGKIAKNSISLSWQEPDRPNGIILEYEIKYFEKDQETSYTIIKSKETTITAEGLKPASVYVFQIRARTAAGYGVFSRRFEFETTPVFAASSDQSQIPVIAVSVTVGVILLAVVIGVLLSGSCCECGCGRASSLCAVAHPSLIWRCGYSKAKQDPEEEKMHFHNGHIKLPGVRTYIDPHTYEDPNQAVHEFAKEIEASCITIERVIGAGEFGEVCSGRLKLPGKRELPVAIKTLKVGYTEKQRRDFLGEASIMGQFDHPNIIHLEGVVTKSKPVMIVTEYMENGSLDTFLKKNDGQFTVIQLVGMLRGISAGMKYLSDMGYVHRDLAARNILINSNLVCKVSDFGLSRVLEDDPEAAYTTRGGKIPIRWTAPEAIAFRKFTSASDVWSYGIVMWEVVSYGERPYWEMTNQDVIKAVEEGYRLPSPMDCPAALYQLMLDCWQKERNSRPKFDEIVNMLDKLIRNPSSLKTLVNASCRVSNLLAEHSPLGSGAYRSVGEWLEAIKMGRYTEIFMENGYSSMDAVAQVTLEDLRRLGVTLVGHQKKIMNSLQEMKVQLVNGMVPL

[3] = target: Proto-oncogene tyrosine-protein kinase ROS (Homo sapiens) (UniProt P08922); assay: Inhibition of ROS1 (unknown origin) at 1 uM by Ambit Kinomescan binding assay relative to control
[4] = target: T1, Serine/threonine-protein kinase Nek9 (Homo sapiens) (UniProt Q8TD19); assay: Inhibition of NEK9 Lys2 labeling site in human A-375 cells at 0.5 uM by KiNativ Profiling analysis relative to control; assay type: cell-based
T1 sequence (whole entry): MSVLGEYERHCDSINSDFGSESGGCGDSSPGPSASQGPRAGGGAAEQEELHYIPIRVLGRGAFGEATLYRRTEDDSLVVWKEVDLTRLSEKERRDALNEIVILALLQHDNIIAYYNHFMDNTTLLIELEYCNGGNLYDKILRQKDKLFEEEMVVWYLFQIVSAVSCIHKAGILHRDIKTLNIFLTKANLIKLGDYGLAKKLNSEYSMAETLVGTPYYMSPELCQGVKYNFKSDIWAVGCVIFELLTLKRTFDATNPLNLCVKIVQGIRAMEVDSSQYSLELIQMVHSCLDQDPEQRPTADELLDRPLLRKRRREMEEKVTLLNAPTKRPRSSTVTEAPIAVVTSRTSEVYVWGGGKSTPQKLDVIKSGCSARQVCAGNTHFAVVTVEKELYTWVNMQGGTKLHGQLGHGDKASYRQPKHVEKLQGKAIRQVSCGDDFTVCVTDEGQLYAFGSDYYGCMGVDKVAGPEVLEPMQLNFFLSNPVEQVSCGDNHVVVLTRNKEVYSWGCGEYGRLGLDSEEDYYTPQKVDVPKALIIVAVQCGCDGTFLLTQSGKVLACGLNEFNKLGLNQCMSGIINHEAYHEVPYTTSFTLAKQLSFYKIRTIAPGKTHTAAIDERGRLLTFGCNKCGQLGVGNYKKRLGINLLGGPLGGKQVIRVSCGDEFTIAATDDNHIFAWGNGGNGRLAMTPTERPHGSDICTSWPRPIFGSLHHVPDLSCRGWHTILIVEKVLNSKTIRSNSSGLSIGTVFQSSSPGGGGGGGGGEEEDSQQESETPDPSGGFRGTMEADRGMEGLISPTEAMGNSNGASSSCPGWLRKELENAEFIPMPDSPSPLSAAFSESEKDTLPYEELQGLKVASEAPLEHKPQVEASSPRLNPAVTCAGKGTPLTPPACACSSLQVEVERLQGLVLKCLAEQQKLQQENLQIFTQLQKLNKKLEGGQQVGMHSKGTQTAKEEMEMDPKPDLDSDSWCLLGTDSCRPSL

[5] = target: Ribosomal protein S6 kinase alpha-3 (Homo sapiens) (UniProt P51812); assay: Inhibition of RSK2 domain1 ACT labeling site in human A-375 cells at 5 uM by KiNativ Profiling analysis relative to control; assay type: cell-based
Summary of the method: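 Live A375 melanoma cells treated with compound at 5 or 0.5 μM, then lysed. Lysate kinases were labeled with a lysine-reactive ATP or ADP-biotin probe. Inhibition was read as protection of labeling sites from the probe.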

[6] = target: Peripheral plasma membrane protein CASK (Homo sapiens) (UniProt O14936); assay: Inhibition of CASK K1 labeling site in human Huh-7 cells at 10 uM by KiNativ Profiling analysis relative to control
Peripheral plasma membrane protein CASK (Homo sapiens), sequence (O14936 whole entry, looked up): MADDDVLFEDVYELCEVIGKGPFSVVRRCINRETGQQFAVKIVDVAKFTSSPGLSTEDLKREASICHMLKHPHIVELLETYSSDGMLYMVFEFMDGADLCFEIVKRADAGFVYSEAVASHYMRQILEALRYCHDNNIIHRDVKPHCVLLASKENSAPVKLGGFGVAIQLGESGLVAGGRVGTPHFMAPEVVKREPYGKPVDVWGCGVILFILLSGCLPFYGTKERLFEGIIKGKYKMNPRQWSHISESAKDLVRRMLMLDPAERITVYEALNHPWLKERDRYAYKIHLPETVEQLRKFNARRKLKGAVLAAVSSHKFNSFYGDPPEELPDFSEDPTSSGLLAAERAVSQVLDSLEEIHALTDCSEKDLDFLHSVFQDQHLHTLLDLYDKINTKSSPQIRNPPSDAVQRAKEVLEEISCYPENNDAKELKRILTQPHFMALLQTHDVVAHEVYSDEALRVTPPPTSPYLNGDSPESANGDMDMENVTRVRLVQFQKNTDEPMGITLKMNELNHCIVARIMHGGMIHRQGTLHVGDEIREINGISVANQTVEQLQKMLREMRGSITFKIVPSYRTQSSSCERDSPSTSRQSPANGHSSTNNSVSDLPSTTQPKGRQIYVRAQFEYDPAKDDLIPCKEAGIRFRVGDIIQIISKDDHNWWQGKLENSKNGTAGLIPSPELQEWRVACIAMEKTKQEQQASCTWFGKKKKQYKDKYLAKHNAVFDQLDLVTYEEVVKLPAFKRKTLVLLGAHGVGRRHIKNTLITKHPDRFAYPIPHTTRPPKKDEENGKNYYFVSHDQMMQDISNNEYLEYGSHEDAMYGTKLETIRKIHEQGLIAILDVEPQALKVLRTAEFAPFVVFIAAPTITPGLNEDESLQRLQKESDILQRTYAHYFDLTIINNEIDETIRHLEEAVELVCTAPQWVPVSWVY

[7] = target: T2, NUAK family SNF1-like kinase 2 (Homo sapiens) (UniProt Q9H093); assay: Inhibition of SNARK (unknown origin) at 10 uM by Ambit Kinomescan binding assay
T2 sequence (whole entry): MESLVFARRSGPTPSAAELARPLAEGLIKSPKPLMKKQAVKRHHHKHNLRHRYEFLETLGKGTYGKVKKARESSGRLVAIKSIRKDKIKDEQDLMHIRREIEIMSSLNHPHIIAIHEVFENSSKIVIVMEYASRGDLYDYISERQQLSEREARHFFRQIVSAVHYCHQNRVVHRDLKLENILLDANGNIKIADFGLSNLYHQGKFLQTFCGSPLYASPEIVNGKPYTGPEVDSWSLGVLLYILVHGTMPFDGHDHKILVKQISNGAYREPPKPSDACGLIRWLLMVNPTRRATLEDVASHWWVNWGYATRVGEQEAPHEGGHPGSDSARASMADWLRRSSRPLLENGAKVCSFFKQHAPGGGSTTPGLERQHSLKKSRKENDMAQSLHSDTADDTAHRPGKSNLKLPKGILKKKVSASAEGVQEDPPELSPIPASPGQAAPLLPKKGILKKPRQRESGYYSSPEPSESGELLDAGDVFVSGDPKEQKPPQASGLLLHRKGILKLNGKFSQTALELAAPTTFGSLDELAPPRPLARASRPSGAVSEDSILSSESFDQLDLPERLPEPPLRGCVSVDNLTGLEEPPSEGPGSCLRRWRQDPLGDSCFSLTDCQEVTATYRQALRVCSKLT

[8] = target: SRSF protein kinase 1 (Homo sapiens) (UniProt Q96SB4); assay: Inhibition of SRPK1 (unknown origin) at 10 uM by Ambit Kinomescan binding assay
SRSF protein kinase 1 (Homo sapiens), sequence (Q96SB4 whole entry): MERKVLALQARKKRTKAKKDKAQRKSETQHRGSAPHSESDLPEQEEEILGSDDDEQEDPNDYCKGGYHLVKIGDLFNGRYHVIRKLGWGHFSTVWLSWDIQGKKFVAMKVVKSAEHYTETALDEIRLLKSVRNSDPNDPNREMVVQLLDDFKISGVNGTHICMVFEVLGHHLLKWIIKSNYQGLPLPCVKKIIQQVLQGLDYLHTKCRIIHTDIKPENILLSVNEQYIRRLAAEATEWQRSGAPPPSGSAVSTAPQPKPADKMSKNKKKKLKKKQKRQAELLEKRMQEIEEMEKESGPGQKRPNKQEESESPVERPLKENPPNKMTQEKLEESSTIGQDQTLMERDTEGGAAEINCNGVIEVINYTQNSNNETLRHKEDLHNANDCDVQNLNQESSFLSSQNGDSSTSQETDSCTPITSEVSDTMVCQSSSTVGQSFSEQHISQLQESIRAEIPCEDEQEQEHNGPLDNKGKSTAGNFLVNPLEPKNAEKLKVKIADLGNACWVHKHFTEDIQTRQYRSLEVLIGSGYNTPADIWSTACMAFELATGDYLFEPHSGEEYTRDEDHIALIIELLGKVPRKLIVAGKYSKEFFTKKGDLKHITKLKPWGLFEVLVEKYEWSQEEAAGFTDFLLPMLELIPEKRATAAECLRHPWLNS

[9] = target: T3, Serine/threonine-protein kinase Sgk3 (Homo sapiens) (UniProt Q96BR1); assay: Inhibition of SGK3 Lys2 labeling site in human Huh-7 cell lysate at 1 uM by KiNativ Profiling analysis relative to control; assay type: subcellular
T3 sequence (whole entry): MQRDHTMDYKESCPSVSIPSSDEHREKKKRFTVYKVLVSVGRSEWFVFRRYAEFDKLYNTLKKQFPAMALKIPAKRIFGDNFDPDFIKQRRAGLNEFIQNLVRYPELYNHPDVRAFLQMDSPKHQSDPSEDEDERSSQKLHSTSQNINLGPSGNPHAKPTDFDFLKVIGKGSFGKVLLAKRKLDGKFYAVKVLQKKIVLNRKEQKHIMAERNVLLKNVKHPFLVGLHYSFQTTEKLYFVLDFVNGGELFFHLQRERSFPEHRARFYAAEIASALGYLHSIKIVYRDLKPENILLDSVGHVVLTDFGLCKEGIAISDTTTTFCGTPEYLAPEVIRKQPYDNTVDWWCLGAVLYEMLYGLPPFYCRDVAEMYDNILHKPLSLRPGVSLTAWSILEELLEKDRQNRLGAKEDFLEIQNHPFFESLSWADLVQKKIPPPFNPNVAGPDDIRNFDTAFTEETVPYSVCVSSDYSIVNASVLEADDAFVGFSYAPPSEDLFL

[10] = target: Phosphatidylinositol 4,5-bisphosphate 3-kinase catalytic subunit beta isoform (Homo sapiens) (UniProt P42338); assay: Inhibition of PIK3CB ATP labeling site harbouring VFGEDSVGVIFKNGDDLRQDMLTLQMLR in human Huh-7 cell lysate at 1 uM by KiNativ Profiling analysis relative to control; assay type: subcellular
Phosphatidylinositol 4,5-bisphosphate 3-kinase catalytic subunit beta isoform (Homo sapiens), sequence (P42338 whole entry, looked up, canonical isoform): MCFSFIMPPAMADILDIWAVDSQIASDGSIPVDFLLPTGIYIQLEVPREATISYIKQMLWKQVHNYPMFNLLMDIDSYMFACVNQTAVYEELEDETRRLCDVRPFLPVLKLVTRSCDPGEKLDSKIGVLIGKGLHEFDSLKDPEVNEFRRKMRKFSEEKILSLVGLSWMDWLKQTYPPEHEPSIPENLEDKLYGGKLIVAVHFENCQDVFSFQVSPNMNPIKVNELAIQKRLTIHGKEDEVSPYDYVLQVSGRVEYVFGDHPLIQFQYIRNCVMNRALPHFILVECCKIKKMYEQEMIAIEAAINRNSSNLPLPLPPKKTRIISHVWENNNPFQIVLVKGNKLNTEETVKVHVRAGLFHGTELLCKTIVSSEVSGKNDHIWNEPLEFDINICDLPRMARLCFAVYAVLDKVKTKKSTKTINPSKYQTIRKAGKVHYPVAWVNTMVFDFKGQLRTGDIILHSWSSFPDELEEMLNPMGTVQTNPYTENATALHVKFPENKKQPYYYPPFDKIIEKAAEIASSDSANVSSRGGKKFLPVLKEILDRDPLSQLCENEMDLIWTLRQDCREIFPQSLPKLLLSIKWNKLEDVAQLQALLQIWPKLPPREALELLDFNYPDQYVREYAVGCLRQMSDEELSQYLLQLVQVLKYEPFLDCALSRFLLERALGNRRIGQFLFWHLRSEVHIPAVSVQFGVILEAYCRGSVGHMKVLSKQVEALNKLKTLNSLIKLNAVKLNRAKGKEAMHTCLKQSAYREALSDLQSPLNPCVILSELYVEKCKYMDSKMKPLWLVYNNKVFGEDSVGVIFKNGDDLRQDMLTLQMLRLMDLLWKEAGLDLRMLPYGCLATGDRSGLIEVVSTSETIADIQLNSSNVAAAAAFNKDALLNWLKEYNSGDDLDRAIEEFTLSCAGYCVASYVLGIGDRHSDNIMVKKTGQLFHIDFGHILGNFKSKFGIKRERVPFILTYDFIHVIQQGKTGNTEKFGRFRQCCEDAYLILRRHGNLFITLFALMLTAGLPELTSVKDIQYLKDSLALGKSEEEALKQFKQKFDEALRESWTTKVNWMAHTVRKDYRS

CCN1CCN(Cc2ccc(NC(=O)c3ccc(C)c(/C=C/c4cnc5[nH]ccc5c4OC)c3)cc2C(F)(F)F)CC1 gave an inhibition [1] of 34.5%, an inhibition [2] of 21% and an inhibition [3] of 100%. It also gave an inhibition [4] of 10.4% and an inhibition [5] of 17.8%.

CCN1CCN(Cc2ccc(NC(=O)c3ccc(C)c(Oc4ccnc5[nH]ccc45)c3)cc2C(F)(F)F)CC1 was tested, and the inhibition [6] was 12%, the inhibition [7] was “inactive” and the inhibition [8] was “inactive”.

With CNc1cc(Oc2cc(C(=O)Nc3cc(N4CCN(C)CC4)cc(C(F)(F)F)c3)ccc2C)ncn1 the inhibition [9] was 13.3% and the inhibition [10] was 15.8%.
